Legend:
[1] = system: HCT-116; test: Cytotoxicity against human HCT116 cells after 72 hrs using resazurin dye by microtiter plate fluorimeter analysis; format: functional; conditions: HCT-116, 72 h
[2] = Cytotoxicity against human H1299 cells after 72 hrs using resazurin dye by microtiter plate fluorimeter analysis; format: functional; conditions: NCI-H1299, 72 h
[3] = system: MDA-MB-231; test: Cytotoxicity against human MDA-MB-231 cells after 72 hrs using resazurin dye by microtiter plate fluorimeter analysis; format: functional; conditions: MDA-MB-231, 72 h
[4] = system: K562; test: Cytotoxicity against human K562 cells after 72 hrs using resazurin dye by microtiter plate fluorimeter analysis; format: functional; conditions: K562, 72 h
[5] = Inhibition of sheep brain tubulin polymerization using DAPI by fluorescence assay; set-up: species or system Ovis aries
Summary of the method: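 Tubulin purified by two assembly–disassembly cycles, in 0.1 M MES, 0.5 mM MgCl2, 1 mM EGTA, 1 mM GTP, pH 6.6 (about 2-3 mg/mL). Assembly followed by DAPI fluorescence at 37°C.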

| Compound | GI50 [1] [nM] | GI50 [2] [nM] | GI50 [3] [nM] | GI50 [4] [nM] | IC50 [5] [nM] |
| --- | --- | --- | --- | --- | --- |
| COc1ccc(/C=C\c2cc(OC)c(OC)c(OC)c2)cc1O [COMBRETASTATIN A4] | 2 | 5 | 3 | 4 | – |
| C=C(c1ccc(OC)c(O)c1)c1cc(OC)c(OC)c(OC)c1 | 3 | 3 | 4 | 5 | 2200 |

Source: ChEMBL document CHEMBL2021895 (Eur J Med Chem, 2012)
